We go through one molecule from ChEMBL document CHEMBL4270612, “Discovery of dual GyrB/ParE inhibitors active against Gram-negative bacteria” (Eur J Med Chem, 2018).

Converted amounts (≈) assume the structure as drawn. Bounds are passed on as bounds.

The subject of one data set is Staphylococcus aureus. Kind of data set: Antibacterial activity against Staphylococcus aureus ATCC 29213 after 24 hrs in presence of 2% human albumin by broth microdilution method. The class given is functional. Conditions: ATCC 29213, 24 h.
Consider `CCNC(=O)Nc1cc(-c2nc(C(F)(F)F)cs2)c(-c2cc3ncccc3nc2N2C3CCC2CN(C)C3)cn1`, for which the MIC is less than 0.06 µg/mL.

In a further data set the test system is Pseudomonas aeruginosa. In words: Antibacterial activity against Pseudomonas aeruginosa ARC4068 after 24 hrs by broth microdilution method. It is filed as functional. Conditions: ARC4068, 24 h. The method, boiled down:
(§1)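 Broth microdilution per CLSI. Bacterial suspension adjusted to 1×10^6 CFU/mL in cation-adjusted Mueller–Hinton broth and mixed 1:1 with 2-fold serial compound dilutions. Plates incubated at 35 °C with shaking at 140 rpm for 24 h.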
Background: In broth dilution the organism is exposed to a series of concentrations in liquid medium.
`CCNC(=O)Nc1cc(-c2nc(C(F)(F)F)cs2)c(-c2cc3ncccc3nc2N2C3CCC2CN(C)C3)cn1` displayed an MIC of 16 µg/mL (≈ 28.1 µM).

In another data set the test system is Pseudomonas aeruginosa. In words: Antibacterial activity against Pseudomonas aeruginosa ARC3506 after 24 hrs by broth microdilution method. It is filed as functional. Conditions: ARC3506, 24 h. The method, boiled down: (§2)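 Broth microdilution per CLSI. Bacterial suspension adjusted to 1×10^6 CFU/mL in cation-adjusted Mueller–Hinton broth and mixed 1:1 with 2-fold serial compound dilutions. Final DMSO 2.5% v/v. Plates incubated at 35 °C with shaking at 140 rpm for 24 h.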
With `CCNC(=O)Nc1cc(-c2nc(C(F)(F)F)cs2)c(-c2cc3ncccc3nc2N2C3CCC2CN(C)C3)cn1`, the MIC turned out to be 16 µg/mL (≈ 28.1 µM).

The next data set concerns Staphylococcus aureus. Kind of data set: Antibacterial activity against methicillin-resistant Staphylococcus aureus FQ-R after 24 hrs by broth microdilution method. It is filed as functional.
Settings: not given
The method, boiled down:
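Broth microdilution per CLSI. Bacterial suspensions adjusted to 1×10^6 CFU/mL in cation-adjusted Mueller–Hinton broth, mixed 1:1 with 2-fold serial compound dilutions (final DMSO 2.5% v/v). Incubation 35 °C, 140 rpm, 24 h.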
`CCNC(=O)Nc1cc(-c2nc(C(F)(F)F)cs2)c(-c2cc3ncccc3nc2N2C3CCC2CN(C)C3)cn1`: the MIC was less than 0.06 µg/mL.

For another data set, the system named is Pseudomonas aeruginosa. In words: Antibacterial activity against Pseudomonas aeruginosa ARC3612 after 24 hrs by broth microdilution method. The class given is functional. Conditions: ARC3612, 24 h. The method, boiled down:
as §2
Regarding `CCNC(=O)Nc1cc(-c2nc(C(F)(F)F)cs2)c(-c2cc3ncccc3nc2N2C3CCC2CN(C)C3)cn1`, the MIC came out at 32 µg/mL (≈ 56.3 µM).

In another data set the test system is Acinetobacter baumannii. Kind of data set: Antibacterial activity against Acinetobacter baumannii ARC3882 after 24 hrs by broth microdilution method. It is filed as functional. Conditions: ARC3882, 24 h. The method, boiled down: as §2
As for `CCNC(=O)Nc1cc(-c2nc(C(F)(F)F)cs2)c(-c2cc3ncccc3nc2N2C3CCC2CN(C)C3)cn1`, the MIC came out at 2 µg/mL (≈ 3.52 µM).

In the next data set the test system is Pseudomonas aeruginosa. In words: Antibacterial activity against Pseudomonas aeruginosa ARC4060 after 24 hrs by broth microdilution method. It is filed as functional. Conditions: ARC4060, 24 h. The method, boiled down: as §2
Turning to `CCNC(=O)Nc1cc(-c2nc(C(F)(F)F)cs2)c(-c2cc3ncccc3nc2N2C3CCC2CN(C)C3)cn1`, the MIC came to 16 µg/mL (≈ 28.1 µM).

Another data set has as its system Pseudomonas aeruginosa. In words: Antibacterial activity against Pseudomonas aeruginosa ARC3916 after 24 hrs by broth microdilution method. The class given is functional. Conditions: ARC3916, 24 h. The method, boiled down:
as §2
As to `CCNC(=O)Nc1cc(-c2nc(C(F)(F)F)cs2)c(-c2cc3ncccc3nc2N2C3CCC2CN(C)C3)cn1`, the MIC is 16 µg/mL (≈ 28.1 µM).

In another data set the test system is Acinetobacter baumannii. Kind of data set: Antibacterial activity against Acinetobacter baumannii ARC2781 after 24 hrs by broth microdilution method. The class given is functional. Conditions: ARC2781, 24 h. The method, boiled down: as §1
Take `CCNC(=O)Nc1cc(-c2nc(C(F)(F)F)cs2)c(-c2cc3ncccc3nc2N2C3CCC2CN(C)C3)cn1`: the MIC was determined as 0.5 µg/mL (≈ 0.879 µM).

The test system of another data set is Pseudomonas aeruginosa. Kind of data set: Antibacterial activity against Pseudomonas aeruginosa ARC3925 after 24 hrs by broth microdilution method. Conditions: ARC3925, 24 h. It is filed as functional. The method, boiled down:
as §1
In the case of `CCNC(=O)Nc1cc(-c2nc(C(F)(F)F)cs2)c(-c2cc3ncccc3nc2N2C3CCC2CN(C)C3)cn1`, the MIC was 16 µg/mL (≈ 28.1 µM).

For the next data set, the system named is Acinetobacter baumannii. Kind of data set: Antibacterial activity against Acinetobacter baumannii ARC3484 after 24 hrs by broth microdilution method. The class given is functional. Conditions: ARC3484, 24 h. The method, boiled down:
as §1
On to `CCNC(=O)Nc1cc(-c2nc(C(F)(F)F)cs2)c(-c2cc3ncccc3nc2N2C3CCC2CN(C)C3)cn1`, for which the MIC turned out to be 4 µg/mL (≈ 7.03 µM).

Another data set relates to Pseudomonas aeruginosa. In words: Antibacterial activity against Pseudomonas aeruginosa ARC3504 after 24 hrs by broth microdilution method. The class given is functional. Conditions: ARC3504, 24 h. The method, boiled down:
as §2
`CCNC(=O)Nc1cc(-c2nc(C(F)(F)F)cs2)c(-c2cc3ncccc3nc2N2C3CCC2CN(C)C3)cn1` registered an MIC of 32 µg/mL (≈ 56.3 µM).

System in another data set: not listed separately
Kind of data set: Protein binding in human plasma. The class given is ADME, cell-free. Conditions: read-out: PPB (converted).
Turning to `CCNC(=O)Nc1cc(-c2nc(C(F)(F)F)cs2)c(-c2cc3ncccc3nc2N2C3CCC2CN(C)C3)cn1`, the fraction unbound is 0.03.

The next data set deals with Haemophilus influenzae. In words: Antibacterial activity against Haemophilus influenzae ATCC 49247 after 24 hrs by broth microdilution method. Conditions: ATCC 49247, 24 h. The class given is functional. The method, boiled down:
as §2
`CCNC(=O)Nc1cc(-c2nc(C(F)(F)F)cs2)c(-c2cc3ncccc3nc2N2C3CCC2CN(C)C3)cn1`: the MIC came to 0.25 µg/mL (≈ 0.44 µM).

Another data set concerns Pseudomonas aeruginosa. In words: Antibacterial activity against Pseudomonas aeruginosa ARC3607 after 24 hrs by broth microdilution method. It is filed as functional. Conditions: ARC3607, 24 h. The method, boiled down: as §2
As to `CCNC(=O)Nc1cc(-c2nc(C(F)(F)F)cs2)c(-c2cc3ncccc3nc2N2C3CCC2CN(C)C3)cn1`, the MIC was 64 µg/mL (≈ 113 µM).

The next data set deals with Streptococcus pneumoniae. In words: Antibacterial activity against Streptococcus pneumoniae ATCC 49619 after 24 hrs by broth microdilution method. The class given is functional. Conditions: ATCC 49619, 24 h. The method, boiled down:
as §2
`CCNC(=O)Nc1cc(-c2nc(C(F)(F)F)cs2)c(-c2cc3ncccc3nc2N2C3CCC2CN(C)C3)cn1`: the MIC was less than 0.06 µg/mL.

The subject of another data set is Acinetobacter baumannii. In words: Antibacterial activity against Acinetobacter baumannii ARC3659 after 24 hrs by broth microdilution method. Conditions: ARC3659, 24 h. It is filed as functional. The method, boiled down:
as §2
The molecule `CCNC(=O)Nc1cc(-c2nc(C(F)(F)F)cs2)c(-c2cc3ncccc3nc2N2C3CCC2CN(C)C3)cn1` yielded an MIC of 2 µg/mL (≈ 3.52 µM).

The test system of another data set is Acinetobacter baumannii. Kind of data set: Antibacterial activity against Acinetobacter baumannii ARC3495 after 24 hrs by broth microdilution method. Conditions: ARC3495, 24 h. The class given is functional. The method, boiled down:
as §2
In turn, `CCNC(=O)Nc1cc(-c2nc(C(F)(F)F)cs2)c(-c2cc3ncccc3nc2N2C3CCC2CN(C)C3)cn1` showed an MIC of 2 µg/mL (≈ 3.52 µM).

The test system of a further data set is Streptococcus pyogenes. Kind of data set: Antibacterial activity against Streptococcus pyogenes ARC838 after 24 hrs by broth microdilution method. The class given is functional. Conditions: ARC838, 24 h. The method, boiled down:
as §1
Molecule `CCNC(=O)Nc1cc(-c2nc(C(F)(F)F)cs2)c(-c2cc3ncccc3nc2N2C3CCC2CN(C)C3)cn1` registered an MIC of less than 0.06 µg/mL.

Another data set concerns Pseudomonas aeruginosa. In words: Antibacterial activity against Pseudomonas aeruginosa ARC003 after 24 hrs by broth microdilution method. It is filed as functional. Conditions: ARC003, 24 h. The method, boiled down: as §2
Molecule `CCNC(=O)Nc1cc(-c2nc(C(F)(F)F)cs2)c(-c2cc3ncccc3nc2N2C3CCC2CN(C)C3)cn1` had an MIC of 4 µg/mL (≈ 7.03 µM).

The test system of another data set is Pseudomonas aeruginosa. In words: Antibacterial activity against Pseudomonas aeruginosa ARC3502 after 24 hrs by broth microdilution method. Conditions: ARC3502, 24 h. The class given is functional. The method, boiled down: as §1
For `CCNC(=O)Nc1cc(-c2nc(C(F)(F)F)cs2)c(-c2cc3ncccc3nc2N2C3CCC2CN(C)C3)cn1`, the MIC was found to be 16 µg/mL (≈ 28.1 µM).

The target in another data set is DNA topoisomerase 4 subunit B (Escherichia coli K-12, UniProt P20083). Kind of data set: Inhibition of Escherichia coli ParE.
DNA topoisomerase 4 subunit B, sequence (P20083 whole entry): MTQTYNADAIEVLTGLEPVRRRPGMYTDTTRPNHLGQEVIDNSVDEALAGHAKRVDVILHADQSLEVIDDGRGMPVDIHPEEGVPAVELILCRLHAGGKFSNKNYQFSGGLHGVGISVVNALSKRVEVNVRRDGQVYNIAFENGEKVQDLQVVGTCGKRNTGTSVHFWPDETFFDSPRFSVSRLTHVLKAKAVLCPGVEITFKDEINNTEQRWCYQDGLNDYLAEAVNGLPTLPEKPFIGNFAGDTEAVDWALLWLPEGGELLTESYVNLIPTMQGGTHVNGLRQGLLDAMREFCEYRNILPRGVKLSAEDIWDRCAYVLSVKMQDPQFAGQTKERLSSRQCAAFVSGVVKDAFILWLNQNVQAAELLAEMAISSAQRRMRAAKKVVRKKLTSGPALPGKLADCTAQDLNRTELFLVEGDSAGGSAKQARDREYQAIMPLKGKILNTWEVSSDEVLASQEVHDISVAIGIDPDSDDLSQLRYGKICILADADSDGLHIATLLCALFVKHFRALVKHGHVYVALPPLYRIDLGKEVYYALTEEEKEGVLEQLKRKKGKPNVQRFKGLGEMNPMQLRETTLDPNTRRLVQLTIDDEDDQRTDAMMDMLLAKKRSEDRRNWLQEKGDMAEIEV
Settings: not given
In general, IC50 refers to the midpoint of a concentration-inhibition curve. A higher IC50 goes with weaker potency. For the molecule `CCNC(=O)Nc1cc(-c2nc(C(F)(F)F)cs2)c(-c2cc3ncccc3nc2N2C3CCC2CN(C)C3)cn1`, it took 14 nM to reach half-maximal inhibition (IC50).
